Assay results as given in PMC10120002 (Proceedings of the National Academy of Sciences of the …, 2023).
Ends that are not written are not given here.

Target: recombinant Cdk5/p25 complex (Homo sapiens, UniProt Q00535+Q15078)
Test: IP-linked Cdk5 kinase assay, recombinant Cdk5/p25, histone H1
Assay type: biochemical
Settings: recombinant Cdk5/p25, overnight incubation, vs solvent control
Summary of the method: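 Recombinant Cdk5/p25 complex incubated overnight with test peptide or solvent control, then immunoprecipitated with anti-Cdk5 antibody overnight at 4 °C. The immunocomplex was used for a kinase reaction with histone H1 as substrate and ³²P label, resolved on 12% SDS-PAGE, dried, and exposed to film for several hours. ³²P-histone H1 band intensity was quantified, with Coomassie staining as loading check. Six replicates from two independent experiments.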

recombinant Cdk5/p25 complex, sequence (Q00535 whole entry): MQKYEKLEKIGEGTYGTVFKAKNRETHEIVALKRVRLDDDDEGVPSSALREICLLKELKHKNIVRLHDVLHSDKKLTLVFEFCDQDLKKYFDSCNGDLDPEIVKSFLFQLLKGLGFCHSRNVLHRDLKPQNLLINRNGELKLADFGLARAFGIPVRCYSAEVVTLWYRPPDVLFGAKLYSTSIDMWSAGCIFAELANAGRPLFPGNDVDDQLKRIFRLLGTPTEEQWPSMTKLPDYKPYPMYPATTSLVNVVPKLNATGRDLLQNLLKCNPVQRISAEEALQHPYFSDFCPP
recombinant Cdk5/p25 complex, sequence (Q15078 99-307 limits assumed): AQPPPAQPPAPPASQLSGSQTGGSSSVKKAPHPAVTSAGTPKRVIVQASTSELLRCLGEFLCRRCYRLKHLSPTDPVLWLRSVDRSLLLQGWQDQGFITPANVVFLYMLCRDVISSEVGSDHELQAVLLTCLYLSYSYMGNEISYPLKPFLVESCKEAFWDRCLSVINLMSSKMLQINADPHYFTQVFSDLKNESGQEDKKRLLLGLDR

ARAFGIPVRCYS [Cdk5i]
reduction of histone H1 phosphorylation by Cdk5/p25: ~ 22%
